Our source for the inhibition, viability and IC50 values is publication PMC9134407 (ACS Omega, 2022).

The target in one data set is T1, human FXR (Homo sapiens, UniProt Q96RI1).
T1 sequence (Q96RI1 1-486): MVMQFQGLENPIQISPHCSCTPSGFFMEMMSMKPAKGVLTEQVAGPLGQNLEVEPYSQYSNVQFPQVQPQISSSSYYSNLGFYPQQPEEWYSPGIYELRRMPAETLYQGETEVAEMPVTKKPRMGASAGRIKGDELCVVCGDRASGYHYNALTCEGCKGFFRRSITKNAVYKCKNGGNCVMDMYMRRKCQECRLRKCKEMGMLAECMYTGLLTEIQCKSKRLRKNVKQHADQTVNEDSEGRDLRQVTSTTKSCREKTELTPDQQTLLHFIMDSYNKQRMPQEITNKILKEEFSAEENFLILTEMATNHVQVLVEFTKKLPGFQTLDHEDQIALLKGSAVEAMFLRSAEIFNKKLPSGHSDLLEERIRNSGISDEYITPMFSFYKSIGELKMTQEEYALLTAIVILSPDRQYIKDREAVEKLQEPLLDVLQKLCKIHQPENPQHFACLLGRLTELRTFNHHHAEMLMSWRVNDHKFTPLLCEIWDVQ
In words: cell-based luciferase reporter assay. Particulars: for inhibition at 10 µM: HEK-293T. A digest of the protocol: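 HEK293T cells transiently cotransfected with a human FXR expression vector and an SHP promoter luciferase reporter (SHP-luc). Transactivation was driven by GW4064 at 10 μM, with or without test compound. FXR-dependent reporter activity was read as luciferase signal.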

Data set [1] can be described thus: Cell-Titer Blue cytotoxicity assay. In kind it is cell-based. Particulars: human, HEK293T cells.
A further data set relates to FXR. The conditions noted are these: read-out: IC50 FXR antagonist; cited from earlier work.

As usually defined, the inhibition is the relative decrease from the control value, in per cent. Usually viability stands for a read-out of living cells in per cent, often relative to untreated cells. A higher viability goes with less harm to the cells. For orientation: IC50 means the midpoint of a concentration-inhibition curve.

Regarding `CC(=O)O[C@@H]1CC[C@]2(C)C(=O)[C@H](C3CC[C@H]([C@H](C)CCCC(C)C)[C@@]3(C)CC(=O)O)CC[C@H]2C1` (stereo partly shown) [Compound 3a], 10 µM produced 54.7 ± 6.2% inhibition at human FXR. The compound also registered a viability at 10 µM in data set [1] of over 100%.
In the case of `CC(=O)O[C@H]1CC[C@]2(C)C(=O)[C@H](C3CC[C@H]([C@H](C)CCCC(C)C)[C@@]3(C)CC(=O)O)CC[C@H]2C1` (stereo partly shown) [Compound 3b], at human FXR, the inhibition at 10 µM was determined as 24.9 ± 2%. In data set [1], the viability at 10 µM is over 100%.
The like results for `CC(C)CCC[C@@H](C)[C@H]1CCC([C@@H]2CC[C@H]3C[C@H](O)CC[C@]3(C)C2=O)[C@]1(C)CC(=O)O` (stereo partly shown) [Compound 4a] were, in that order, 53.1 ± 4.9% and over 100%.
In the same order, the values of `CC(C)CCC[C@@H](C)[C@H]1CCC([C@@H]2CC[C@H]3C[C@@H](O)CC[C@]3(C)C2=O)[C@]1(C)CC(=O)O` (stereo partly shown) [Compound 4b] are 14.1 ± 4.1% and over 100%.
The like results for `CC(C)CCC[C@@H](C)[C@H]1CCC([C@@H]2CC[C@H]3C[C@H](O)CC[C@]3(C)C2=O)[C@]1(C)C/C=C/C(=O)O` (stereo partly shown) [Compound 7] were, in that order, 76.3 ± 1.9% and over 100%.
As to `CC(C)CCC[C@@H](C)[C@H]1CCC([C@@H]2CC[C@H]3C[C@H](O)CC[C@]3(C)C2=O)[C@]1(C)CCCC(=O)O` (stereo partly shown) [Compound 8], on human FXR, the half-inhibitory concentration (IC50) stood at 7.7 µM and testing at 10 µM gave an inhibition of 85.8 ± 2.4%. In data set [1], this compound had a viability of 41.1% and a viability at 10 µM of over 100%.
For `C[C@H](CCC(=O)NCC(=O)O)[C@H]1CC[C@H]2[C@@H]3[C@@H](O)C[C@@H]4C[C@H](O)CC[C@]4(C)[C@H]3CC[C@]12C` [GUDCA, glycoursodeoxycholic acid], in the data set on FXR, the IC50 was 77.2 µM.
Take `C[C@H](CCC(=O)O)[C@H]1CC[C@H]2[C@@H]3[C@H](O)[C@H](O)[C@@H]4C[C@H](O)CC[C@]4(C)[C@H]3CC[C@]12C` [HCA, hyocholic acid, reference compound]: the IC50 is 27.3 µM at human FXR and 70.1 µM in the data set on FXR. Also, in data set [1], the viability was over 100%.
As to `C[C@H](CCC(=O)NCCS(=O)(=O)O)[C@H]1CC[C@H]2[C@@H]3[C@@H](O)C[C@@H]4C[C@H](O)CC[C@]4(C)[C@H]3CC[C@]12C` [TUDCA, tauroursodeoxycholic acid], in the data set with FXR, the IC50 was 75.1 µM.
